Reference: ChEMBL document CHEMBL4699512, “Synthesis of non-nucleoside anti-viral cyclopropylcarboxacyl hydrazones and initial anti-HSV-1 structure-activity relationship studies” (Bioorg Med Chem Lett, 2020)
Values belong to the compound of their own block, whether it stands above or below them. Calls of active or inactive are those of the source. The calls are words filed in the database; no cut-off is given here.

Assays:
[1] = test system: Human alphaherpesvirus 1; assay: Antiviral activity against recombinant EGFP/RFP expressing Herpes simplex virus 1 KOS infected in iPSC-neurons assessed as decrease in proportion of fluorescent cells compound added 2 hr post infection incubated for 48 hrs by flow cytometry analysis; format: functional, organism-based; details: Induced pluripotent stem cell-derived neuron
Summary of the method: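 iPSC-derived neurons infected with recombinant HSV-1 derived from strain KOS, expressing EGFP from the early ICP0 promoter and monomeric RFP from the glycoprotein C promoter. Infection was scored as the proportion of fluorescent cells. Controls were uninfected cells, virus alone, and virus with acyclovir as positive control. The protocol follows the group's earlier procedure.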

[2] = test system: Human alphaherpesvirus 1; assay: Antiviral activity against Herpes simplex virus 1 infected in neuronal progenitor cells assessed as decrease in fluorescent cells; format: functional, organism-based; details: Human alphaherpesvirus 1, Neuronal cell line
[3] = test system: Neuronal cell line; assay: Cytotoxicity against human neuronal progenitor cells assessed as cell viability at 25 uM; format: cell-based
[4] = test system: Human alphaherpesvirus 1; assay: Potency index, ratio of acyclovir IC50 to compound IC50 for antiviral activity against HSV-1 infected in neuronal progenitor cells; format: functional, Neuronal cell line

SMILES: O=C(N/N=C/c1ccc2c(c1)OCO2)C1CC1(c1ccccc1)c1ccccc1 (stereo unspecified)
- Activity [1]: Active

- IC50 [2]: 27.4 µM
SMILES: Nc1nc2c(ncn2COCCO)c(=O)[nH]1 [ACYCLOVIR]
- Activity [1]: Active

- IC50 [2]: 14.1 µM
SMILES: O=C(N/N=C/c1ccc[nH]1)C1CC1(c1ccc(OC(F)(F)F)cc1)c1ccc(OC(F)(F)F)cc1 (stereo unspecified)
- Activity [1]: Active
- Activity [3]: Non-Toxic
- Ratio IC50 [4]: 2

SMILES: O=C(N/N=C/c1ccccn1)C1CC1(c1ccccc1)c1ccccc1 (stereo unspecified)
- Activity [1]: Active

SMILES: O=C(N/N=C/c1ccc[nH]1)C1CC1(c1ccccc1)c1ccccc1 (stereo unspecified)
- Activity [1]: Active

SMILES: O=C(N/N=C/c1ccccn1)C1CC1(c1ccc(OC(F)(F)F)cc1)c1ccc(OC(F)(F)F)cc1 (stereo unspecified)
- Activity [1]: Active

SMILES: O=C(N/N=C/C1CCCCC1)C1CC1(c1ccccc1)c1ccccc1 (stereo unspecified)
- Activity [1]: Active

SMILES: O=C(N/N=C/c1ccc(F)cc1F)C1CC1(c1ccccc1)c1ccccc1 (stereo unspecified)
- Activity [1]: inactive

SMILES: O=C(N/N=C/c1ccco1)C1CC1(c1ccccc1)c1ccccc1 (stereo unspecified)
- Activity [1]: Active

SMILES: O=C(N/N=C1/CCCc2ccccc21)C1CC1(c1ccccc1)c1ccccc1 (stereo unspecified)
- Activity [1]: inactive

SMILES: COc1cc(/C=N/NC(=O)C2CC2(c2ccccc2)c2ccccc2)cc(OC)c1OC (stereo unspecified)
- Activity [1]: Active

SMILES: O=C(N/N=C/c1c[nH]c2ccccc12)C1CC1(c1ccccc1)c1ccccc1 (stereo unspecified)
- Activity [1]: Active

SMILES: CN(C)c1ccc(/C=N/NC(=O)C2CC2(c2ccccc2)c2ccccc2)cc1 (stereo unspecified)
- Activity [1]: inactive

SMILES: O=C(N/N=C/c1cccs1)C1CC1(c1ccccc1)c1ccccc1 (stereo unspecified)
- Activity [1]: Active

SMILES: O=C(N/N=C/c1ccc(Br)o1)C1CC1(c1ccccc1)c1ccccc1 (stereo unspecified)
- Activity [1]: inactive

SMILES: O=C(N/N=C/c1c[nH]cn1)C1CC1(c1ccccc1)c1ccccc1 (stereo unspecified)
- Activity [1]: inactive

SMILES: O=C(N/N=C/c1ccc([N+](=O)[O-])cc1)C1CC1(c1ccccc1)c1ccccc1 (stereo unspecified)
- Activity [1]: inactive

SMILES: O=C(N/N=C/c1cccnc1)C1CC1(c1ccccc1)c1ccccc1 (stereo unspecified)
- Activity [1]: inactive

SMILES: O=C(N/N=C/c1ccc(Br)cc1)C1CC1(c1ccccc1)c1ccccc1 (stereo unspecified)
- Activity [1]: inactive

SMILES: O=C(N/N=C/c1ccccc1Cl)C1CC1(c1ccccc1)c1ccccc1 (stereo unspecified)
- Activity [1]: Active

SMILES: O=C(N/N=C/c1ncc[nH]1)C1CC1(c1ccccc1)c1ccccc1 (stereo unspecified)
- Activity [1]: inactive

SMILES: COc1cc(/C=N/NC(=O)C2CC2(c2ccccc2)c2ccccc2)ccc1O (stereo unspecified)
- Activity [1]: inactive
